AHR activator – AHR activators, primary screen, cell-based, luminescence, luciferase reporter, human. Aryl hydrocarbon receptor (Homo sapiens), P35869. AHR-responsive luciferase reporter cells. activation, % at 5 µM. hit rate 2.5% among 320,000. AID 2796, 2010; in the data active means activation above about 47%
STAT3 activator – IL-6 driven STAT3 reporter potentiators, primary screen, U3A cells, luciferase, luminescence, MLSCN library; activation (% of control), % at 5.6 µM; IL-6 STAT3-luciferase reporter; 100% = signal with IL-6 EC80 alone; hit rate 0.91% among 190,000; AID 871, 2007;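 active means activation above the screen-wide mean of compound activation plus 3 SD, cut at about 130% in these data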
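Test system: human U3A cells carrying STAT3-luciferase construct; control set: IL-6-only wells as 100% reference; timing: compound pre-incubation 1 h before IL-6, then 6 h stimulation at 37 °C; also added: IL-6 stimulus at 33 ng/mL final; evaluation: % activation versus median of IL-6-stimulated wells; detection: reporter luminescence signal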
Hsp70 activator – Hsp70 transcriptional activators, primary screen, cell-based, HeLa, Hsp70 promoter luciferase, luminescence, 10 µM; HeLa Hsp70 promoter luciferase reporter; scaled: vehicle 0, proteasome-inhibitor control 100%; activation, % at 10 µM; hit rate 0.04% among 200,000;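 active means activation above the mean across all tested compounds plus 3 SD, cutoff set per campaign, cut at about 5.5% in these data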
PolyA inh – polyadenylation inhibitors in yeast reporter cells, primary screen, luminescence, S. cerevisiae; hit rate 0.02% among 300,000; S. cerevisiae SKY197-pL101 polyadenylation reporter, beta-gal luminescence; efflux-impaired pdr1/pdr3 knockout yeast; score 100 = 6 SD above DMSO; AID 1875, 2009; activity score, % at 12 µM;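 active means lowest replicate activity score at least 50, where 100 means six control SD above control mean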;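 further: yeast exposed to compound for 9 h at 30 °C; higher score means more reporter readthrough which indicates perturbed polyadenylation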
PERK inh – block of dimerizer-induced PERK translation repression, primary screen, PERK inhibitor project, CHO PERK-DD cells, SEAP luminescence, HTS. inhibition, % at 5.6 µM. AID 1416, 2008. hit rate 0.17% among 220,000. Eukaryotic translation initiation factor 2-alpha kinase 3 (Homo sapiens), Q9NZJ5. CHO PERK-DD fusion, SEAP luminescence translation reporter;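 active means inhibition above the mean inhibition of all tested compounds plus 3 SD, set separately per screening campaign, cut at about 2.9% in these data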;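 further: PERK kinase domain activated by AP20187 dimerizer at 100 nM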
Target sequence (Q9NZJ5 whole entry, looked up, the tested form may be a part): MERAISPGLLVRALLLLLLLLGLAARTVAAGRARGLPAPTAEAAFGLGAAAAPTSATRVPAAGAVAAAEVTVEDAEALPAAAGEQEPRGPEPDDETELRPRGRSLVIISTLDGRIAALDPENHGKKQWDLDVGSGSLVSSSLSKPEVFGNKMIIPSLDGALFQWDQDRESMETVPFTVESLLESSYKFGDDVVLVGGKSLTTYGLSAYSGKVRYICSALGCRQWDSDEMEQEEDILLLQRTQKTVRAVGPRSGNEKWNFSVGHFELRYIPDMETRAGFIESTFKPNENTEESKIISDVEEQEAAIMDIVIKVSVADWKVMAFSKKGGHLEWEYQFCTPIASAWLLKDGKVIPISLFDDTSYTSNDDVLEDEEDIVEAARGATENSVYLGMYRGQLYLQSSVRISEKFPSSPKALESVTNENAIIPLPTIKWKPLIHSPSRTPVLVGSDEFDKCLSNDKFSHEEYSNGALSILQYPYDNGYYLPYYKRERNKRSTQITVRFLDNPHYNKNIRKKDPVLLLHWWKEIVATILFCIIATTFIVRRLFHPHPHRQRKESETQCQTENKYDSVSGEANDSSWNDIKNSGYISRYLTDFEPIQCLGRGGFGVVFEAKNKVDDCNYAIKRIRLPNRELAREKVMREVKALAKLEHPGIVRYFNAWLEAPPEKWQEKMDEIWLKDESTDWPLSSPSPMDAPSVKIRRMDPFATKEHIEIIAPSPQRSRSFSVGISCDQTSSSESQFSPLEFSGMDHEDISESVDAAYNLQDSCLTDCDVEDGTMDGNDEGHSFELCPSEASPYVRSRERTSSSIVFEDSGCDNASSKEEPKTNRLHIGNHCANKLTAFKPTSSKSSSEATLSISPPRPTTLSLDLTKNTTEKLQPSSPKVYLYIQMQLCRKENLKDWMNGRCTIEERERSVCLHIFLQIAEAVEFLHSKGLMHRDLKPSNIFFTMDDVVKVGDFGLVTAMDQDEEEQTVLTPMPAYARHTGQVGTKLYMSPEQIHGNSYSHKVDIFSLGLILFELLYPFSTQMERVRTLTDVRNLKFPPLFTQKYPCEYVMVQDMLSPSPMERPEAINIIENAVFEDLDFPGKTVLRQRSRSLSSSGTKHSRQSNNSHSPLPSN
HSF1 inh – HSF1 inhibitors in luciferase reporter cells, primary screen, cell-based, NIH3T3, luminescence. NIH3T3-HGL HSE-luciferase, MG132-induced, luminescence 8 h; active compounds read low. activity change, negative = inhibition, % at 7.5 µM (by protocol). hit rate 0.77% among 300,000;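 active means more than half of replicate wells show activity change below -50%, luminescence cut by over half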;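 further: luciferase reports HSF-1 transcriptional activity via heat shock element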
Hits are given with their value; – = inactive; · = not tested or not shown. Hits are enriched below; roughly 3.6% of the tested compounds scored in any of these assays.

SMILES	AHR activator	STAT3 activator	Hsp70 activator	PolyA inh	PERK inh	HSF1 inh
Cc1ccccc1NC(=O)NCCCN1CCCC1	–	–	–	–	3.5	–
CCN(CC)C(=O)COc1coc(CN2CCN(c3ccccc3)CC2)cc1=O	–	·	·	–	·	–
Cc1cccc(CS(=O)(=O)c2ncc(Cl)c(C(=O)Nc3nnc(C(C)C)s3)n2)c1	–	·	·	–	·	-73.0
Cc1ccsc1/C=N/Nc1nc(Cl)c(Cl)cc1Cl	63.0	–	–	–	–	–
CC(C)Sc1nc(C(F)(F)F)cc(=O)n1-c1ccccc1	–	–	–	–	3.0	–
CCOC(=O)c1sc(NC(=O)C2CC(=O)N(c3ccc4c(c3)OCCO4)C2)nc1C (configuration not stated)	–	·	·	·	·	·
COc1ccc(-c2cc(C(F)(F)F)c3c(N)c(C(=O)NCCSC)sc3n2)cc1	62	·	·	–	·	–
CC(C)N(C(=O)Cn1c(=O)oc2ccccc21)c1ccccc1	–	·	·	–	·	–
CSc1nc(O)c(N=Nc2ccc(F)cc2F)c(=O)[nH]1	–	·	·	–	·	–
COc1ccc(C(=O)Nc2ccc(Cn3ccnc3)cc2)cc1OC	51	·	·	–	·	–
Cc1cc(C)cc(C(=O)Oc2cc(C)[nH]c(=O)c2[N+](=O)[O-])c1	–	·	·	–	·	–
CCOC(=O)CSc1nc2c(cnn2-c2ccc(Cl)cc2)c(=O)[nH]1	–	·	·	–	·	–
COC(=O)C1=C(C)N(CCCC(=O)O)C(=O)NC1c1ccccc1Cl (configuration not stated)	–	·	·	–	·	-64.3
N/C(=N\OC(=O)c1cccc(Cl)c1)c1ccncc1	–	–	–	–	–	–
C/C(=N\Nc1ccc(Cl)c(C(=O)O)c1)c1ccc2c(c1)OCO2	–	–	–	–	–	–
O=C(CSc1ccc2ccccc2n1)c1ccccc1	68	·	·	–	–	–
COc1ccc(-c2[nH]ncc2/C=C(\C#N)C(=O)NC2CC2)cc1	–	–	–	–	–	–
[O-]/[N+](=C/c1ccc(F)cc1)c1ccc(Cl)cc1	64	–	–	–	–	–
Cc1ccc2nc(SCC(=O)N3CCOCC3)[nH]c2c1	–	–	–	–	–	–
COc1ccc(C(C(=O)NC2CCCCC2)N(C(=O)CCl)c2ccc(Cl)cc2)cc1 (configuration not stated)	–	–	–	–	–	-86
C/C(=N\NC(=O)c1nnn(-c2nonc2N)c1C(C)C)c1ccncc1	–	·	·	–	·	-51
N#C/C(=C\C=C\c1ccccc1[N+](=O)[O-])c1nc(-c2ccc3c(c2)OCO3)cs1	–	–	–	–	–	–
O=C(O)c1ccc(COc2ccccc2Cl)cc1	–	–	–	–	–	–
COc1cc2c(cc1NCc1ccc3c(c1)OCO3)oc1ccccc12	–	–	–	–	–	–
O=C(N/N=C/c1cn(-c2ccccc2)nc1-c1cccnc1)c1ccc(F)cc1	–	–	–	–	–	–
SMILES	AHR activator	STAT3 activator	Hsp70 activator	PolyA inh	PERK inh	HSF1 inh
COc1ccc(S(=O)(=O)N2CCOC2CNC(=O)C(=O)NCc2ccco2)cc1OC (configuration not stated)	–	·	·	–	–	–
C#CCNC(=O)C1=C[C@@H](C2CCCCC2)C[C@@H](OCc2ccc(CO)cc2)O1	48	·	–	–	–	–
Cc1ccc(NNS(=O)(=O)c2ccc(C)cc2)cc1	–	135.4	–	–	–	–
O=C(Nc1cccc2ncccc12)c1ccc([N+](=O)[O-])o1	–	·	·	–	·	–
O=C(CSc1ncccn1)n1c2c(c3ccccc31)CCCC2	70.0	–	–	–	–	–
CCOC(=O)CSc1ccc(C(=O)Nc2ccc(Cl)cc2)cn1	58	–	–	–	–	–
Cc1cc(C)nc(N(C#N)CC(=O)c2ccccc2)n1	–	–	–	–	–	–
CC1CCCN(C(=O)CSc2nnc(-c3cccs3)o2)C1 (configuration not stated)	–	·	·	–	·	–
CCn1cc(Cl)c(C(=O)Nc2nccs2)n1	·	·	·	–	·	–
Cc1cc(C)c2ccc3c(C)c(C)nc3c2[nH]1	68	–	–	·	–	·
CC(C)c1ccc(NNC(=O)C2CCC2)cc1	49	·	·	–	–	–
CCOC(=O)c1ccc(-n2cncn2)nc1	–	–	–	–	–	–
CC(=O)c1cccc(Nc2cc(C)nc3c(C)cccc23)c1	50.0	·	·	–	–	–

Compound activity: PubChem BioAssay, several laboratories
